Measurements as given in PMC10099993 (Clinical Pharmacology in Drug Development, 2022).
Several values for one entry are separate records, joined by “and”; a condition that tells them apart may be missing. Equal values may be shown once. Read-outs that look alike come from different tables or passages of the source.

Legend:
[1] = Mass balance study, single oral dose of [14C]-pexidartinib 400 mg; assay type: in vivo, human; details: for Percent of Radioactive Dose, feces: pooled feces
How it was run: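 Eight healthy men, 19–55 y, BMI 19–32 kg/m2. Single oral 400 mg (150 μCi) 14C suspension with ~50 mL water after ≥8 h fast, fasting ≥4 h after dosing. Confined ≥168 h; urine and feces collected up to 240 h. Total radioactivity by scintillation counting. Parent in plasma by validated LC-MS/MS. Radio-LC-MS profiling of metabolites. Noncompartmental PK.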

[2] = assay type: in vivo, human; details: for half-life / Cmax: human, plasma; for half-life: oral; for Cmax: po; for dose-normalized AUCinf, geometric LS mean / dose-normalized AUClast, geometric LS mean / dose-normalized Cmax, geometric LS mean: ANOVA
How it was run: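 Healthy adults of both sexes, 18–60 y, BMI 18–30 kg/m2. Randomized three-period crossover (sequences ABC/BCA/CAB), with a single fasted oral dose and 240 mL water on day 1 of each period and a 10-day washout. Plasma sampled 0.5–144 h postdose and analysed by validated LC-MS/MS. Noncompartmental PK. Mixed-effects ANOVA on dose-normalized ln Cmax/AUC versus the 400 mg reference. Power model: 90% CI of slope against the 80–120% interval.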

rCYP3A4 = rCYP3A4 (Homo sapiens, UniProt P08684); assay: In vitro metabolic enzyme identification, recombinant human CYP incubation; assay type: in vitro ADME; details: 1 μM pexidartinib, NADPH, 37°C, 30 minutes
Chain of rCYP3A4 (P08684 whole entry): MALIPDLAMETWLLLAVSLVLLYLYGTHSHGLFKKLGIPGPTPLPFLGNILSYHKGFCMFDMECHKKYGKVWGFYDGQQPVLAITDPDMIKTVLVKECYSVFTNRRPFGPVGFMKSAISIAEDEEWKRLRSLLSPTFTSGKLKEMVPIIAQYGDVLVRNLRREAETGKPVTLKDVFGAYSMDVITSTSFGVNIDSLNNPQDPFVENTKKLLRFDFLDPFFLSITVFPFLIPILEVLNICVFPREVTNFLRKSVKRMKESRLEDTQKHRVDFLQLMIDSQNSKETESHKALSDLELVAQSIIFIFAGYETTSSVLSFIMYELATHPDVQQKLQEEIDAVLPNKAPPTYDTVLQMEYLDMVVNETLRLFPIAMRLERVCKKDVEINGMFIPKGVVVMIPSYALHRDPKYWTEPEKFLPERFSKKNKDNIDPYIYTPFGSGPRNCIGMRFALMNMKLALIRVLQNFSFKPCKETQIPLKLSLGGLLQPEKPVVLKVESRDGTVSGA
How it was run: (§1)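 1 μM test compound incubated with a panel of recombinant human CYPs (1A2, 2B6, 2C8, 2C9, 2C19, 2D6, 3A4, 3A5) plus NADPH at 37°C for 30 minutes. Parent loss measured by LC-MS/MS.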

rCYP3A5 = rCYP3A5 (Homo sapiens, UniProt P20815); assay: as above; assay type: in vitro ADME; details: 1 μM pexidartinib, NADPH, 37°C, 30 minutes
Chain of rCYP3A5 (P20815 whole entry): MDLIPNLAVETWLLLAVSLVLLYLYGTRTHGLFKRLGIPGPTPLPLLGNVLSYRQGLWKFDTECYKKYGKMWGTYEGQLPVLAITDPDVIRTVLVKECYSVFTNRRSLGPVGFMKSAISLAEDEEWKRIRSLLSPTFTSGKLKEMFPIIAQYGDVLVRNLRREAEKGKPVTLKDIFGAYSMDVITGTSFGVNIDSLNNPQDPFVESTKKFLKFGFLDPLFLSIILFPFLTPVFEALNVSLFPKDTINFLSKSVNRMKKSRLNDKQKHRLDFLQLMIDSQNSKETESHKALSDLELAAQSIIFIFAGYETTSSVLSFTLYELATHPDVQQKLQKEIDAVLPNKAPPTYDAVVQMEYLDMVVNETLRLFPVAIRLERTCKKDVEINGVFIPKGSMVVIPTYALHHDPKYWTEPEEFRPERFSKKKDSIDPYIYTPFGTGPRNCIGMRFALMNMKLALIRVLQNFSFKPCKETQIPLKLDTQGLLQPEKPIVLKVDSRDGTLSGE
How it was run: as §1

cytochrome P450 (CYP) 3A = details: previous pharmacokinetic analyses ref 4; cited from earlier work
CYP2C9 = details: previous pharmacokinetic analyses ref 4; cited from earlier work
[3] = following oral administration; background statement, no reference given; cited from earlier work
[4] = male, human, plasma, po, 400 mg
[5] = single oral [14C]-pexidartinib 400 mg
[6] = single oral [14C]-pexidartinib 400 mg, N = 8, median (range)
[7] = across all three dose levels, 90%CI
[8] = dose-proportionality study, 18 subjects
[9] = pexidartinib 200 mg vs 400 mg (400 mg reference)
[10] = pexidartinib 400 mg vs 600 mg (400 mg reference)

Which “time of peak pexidartinib and total radioactivity” value ([1]; after the oral dose, pexidartinib and total radioactivity together) does the source give for FC(F)(F)c1ccc(CNc2ccc(Cc3c[nH]c4ncc(Cl)cc34)cn2)cn1 [Pexidartinib] here?
Its value is 1.75 to 2.0 h.

What about the “severity of TEAEs” value ([1]; all events, mass balance study) of the same compound?
Its value is “mild (grade 1)”.

What about the oral bioavailability ([1]; inferred from 44% of dose excreted unchanged in feces) of the same compound?
The oral bioavailability was “moderate”.

And the Cmax [1, 4]?
Its Cmax is 2920 ng/mL.

What about the Tmax [1, 4] of the same compound?
The Tmax was 1.75 h.

And the half-life [1, 4]?
Its half-life is 28.7 h.

And the AUC(0-t) ([1]; male, human, plasma, po, 400 mg, AUClast, pexidartinib in plasma, single oral [14C]-pexidartinib 400 mg, N = 8, mean (CV%))?
Its AUC(0-t) is 60400 ng·h/mL.

What about the “TEAE deemed by the investigator to be related to pexidartinib treatment” value ([1]; mass balance study) of the same compound?
Its value is “Diarrhea”.

What about the “TEAE leading to death, serious adverse event, or discontinuation” value ([1]; mass balance study, 8 subjects) of the same compound?
Its value is “No subject”.

And the “number of TEAEs” value ([1]; mass balance study, 8 subjects)?
The value was “four”.

What about the “administered radioactivity recovered in the feces” value ([1]; over 240 hours, single oral [14C]-pexidartinib 400 mg) of the same compound?
Its value is 64.8%.

What about the “administered radioactivity recovered in the urine” value ([1]; over 240 hours, single oral [14C]-pexidartinib 400 mg, listed as [^14C]‐pexidartinib) of the same compound?
The value was 27.4%.

And the “administered radioactivity recovered in the urine” value ([1]; over 240 hours, single oral [14C]-pexidartinib 400 mg, listed as pexidartinib)?
Its value is > 20%.

What about the “share of total radioactivity in the plasma” value ([1]; plasma, single oral [14C]-pexidartinib 400 mg) of the same compound?
Its value is 34.9%.

And the “Percent of Radioactive Dose, feces” value [1, 5]?
The value was 44%.

And the “Percent of Radioactive Dose, feces” value ([1]; single oral [14C]-pexidartinib 400 mg, listed as pexidartinib)?
The value was 44.0%.

And the “Percent of Radioactive Dose, urine” value ([1]; pooled urine, single oral [14C]-pexidartinib 400 mg)?
The value was “no detectable”.

What about the “AUC0-24 of total plasma radioactivity relative to plasma pexidartinib” value [1, 5] of the same compound?
The value was “approximately 2 fold”.

What about the “AUClast of total radioactivity in plasma relative to pexidartinib in plasma” value [1, 5] of the same compound?
Its value is 3 fold.

What about the “Cmax of total plasma radioactivity relative to plasma pexidartinib” value [1, 5] of the same compound?
The value was “approximately 2 fold”.

And the “Tmax, total radioactivity in plasma” value [1, 6]?
Its value is 2.0 (1.5, 3.0) h.

And the “Tmax, total radioactivity in whole blood” value [1, 6]?
Its value is 2.0 (1.5, 3.0) h.

What about the “dose proportionality by power model” value ([2]; 200-600 mg, 90%CIs overlapped the 0.80-1.20 acceptance interval) of the same compound?
The value was “inconclusive”.

What about the “slope estimate for AUClast versus dose (power model)” value [2, 7] of the same compound?
Its value is 0.85 (90%CI 0.77, 0.92).

What about the “slope estimate for Cmax versus dose (power model)” value [2, 7] of the same compound?
Its value is 0.83 (90%CI 0.74, 0.91) and 0.83 (90%CI, 0.74, 0.91).

What about the “severity of TEAEs” value ([2]; all TEAEs, dose-proportionality study) of the same compound?
The value was “grade 1”.

What about the “TEAE leading to death, serious adverse event, or discontinuation” value [2, 8] of the same compound?
Its value is “No subject”.

And the “subjects who experienced TEAEs” value [2, 8]?
The value was “four”.

And the half-life [2]?
Its half-life is 24.8 to 26.7 h.

What about the half-life ([2]; 600 mg) of the same compound?
Its half-life is 24.8 h.

And the Cmax ([2]; 200 mg)?
The Cmax was 2490 ng/mL.

What about the Cmax ([2]; 400 mg) of the same compound?
The Cmax was 4660 ng/mL.

And the Cmax ([2]; 600 mg)?
Its Cmax is 6030 ng/mL.

And the “dose-normalized AUCinf, geometric LS mean ratio (90%CI)” value [2, 9]?
The value was 101.3 (93.5, 109.7) %.

And the “dose-normalized AUClast, geometric LS mean ratio (90%CI)” value [2, 9]?
The value was 101.3 (93.5, 109.8) %.

And the “dose-normalized Cmax, geometric LS mean ratio (90%CI)” value [2, 9]?
Its value is 105.9 (96.8, 115.8) %.

And the “dose-normalized AUCinf, geometric LS mean” value ([2]; pexidartinib 200 mg, n = 18)?
Its value is 209.4 ng·h/mL/mg.

What about the “dose-normalized AUClast, geometric LS mean” value ([2]; pexidartinib 200 mg, n = 18) of the same compound?
Its value is 204.1 ng·h/mL/mg.

And the “dose-normalized Cmax, geometric LS mean” value ([2]; pexidartinib 200 mg, n = 18)?
Its value is 11.7 ng/mL • mg.

And the “t1/2, pexidartinib in plasma” value ([2]; pexidartinib 200 mg, n = 18, mean (SD))?
The value was 25.5 (5.2) h.

And the “dose-normalized AUCinf, geometric LS mean ratio (90%CI)” value [2, 10]?
Its value is 83.7 (77.3, 90.7) %.

And the “dose-normalized AUClast, geometric LS mean ratio (90%CI)” value [2, 10]?
Its value is 84.1 (77.6, 91.2) %.

And the “dose-normalized Cmax, geometric LS mean ratio (90%CI)” value [2, 10]?
The value was 86.3 (79.0, 94.4) %.

What about the “dose-normalized AUCinf, geometric LS mean” value ([2]; pexidartinib 400 mg, n = 18) of the same compound?
The value was 206.8 ng·h/mL/mg.

What about the “dose-normalized AUClast, geometric LS mean” value ([2]; pexidartinib 400 mg, n = 18) of the same compound?
The value was 201.4 ng·h/mL/mg.

And the “dose-normalized Cmax, geometric LS mean” value ([2]; pexidartinib 400 mg, n = 18)?
The value was 11.0 ng/mL • mg.

What about the “dose-normalized AUCinf, geometric LS mean” value ([2]; pexidartinib 600 mg, n = 18) of the same compound?
The value was 173.2 ng·h/mL/mg.

What about the “dose-normalized AUClast, geometric LS mean” value ([2]; pexidartinib 600 mg, n = 18) of the same compound?
Its value is 169.4 ng·h/mL/mg.

And the “dose-normalized Cmax, geometric LS mean” value ([2]; pexidartinib 600 mg, n = 18)?
Its value is 9.5 ng/mL • mg.

And the substrate loss (rCYP3A4)?
Its substrate loss is 100 % loss.

And the substrate loss (rCYP3A5)?
Its substrate loss is 100 % loss.

And the “effect on CYP3A” value (cytochrome P450 (CYP) 3A)?
The value was “moderate inducer”.

And the “effect on CYP2C9” value (CYP2C9)?
Its value is “weak inhibitor”.

And the “time of maximum plasma concentrations” value [3]?
The value was “approximately 2.5 hours”.
